# From article PMC11400628 (Protein Science : A Publication of the Protein Society, 2024)
# B1: human CaMKIIα wild-type (WT) hub domain (domain or fragment, UniProt Q9UQM7 345-475, looked up)
# chain: VRKQEIIKVTEQLIEAISNGDFESYTKMCDPGMTAFEPEALGNLVEGLDFHRFYFENLWSRNSKPVHTTILNPHIHLMGDESACIAYIRITQYLDAGGIPRTAQSEETRVWHRRDGKWQIVHFHRSGAPSV
# Legend:
# CaMKIIα WT hub [1] = target: T1, CaMKIIα WT hub (Homo sapiens, UniProt Q9UQM7); experiment: Thermal shift assay; format: binding; details: for maximum ∆Tm: DSF, mean ± SEM, n = 3
# T1 sequence (Q9UQM7 345-475): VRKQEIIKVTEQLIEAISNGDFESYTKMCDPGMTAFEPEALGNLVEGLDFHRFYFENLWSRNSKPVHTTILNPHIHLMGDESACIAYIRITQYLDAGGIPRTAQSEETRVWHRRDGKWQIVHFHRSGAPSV
# CaMKIIα W403L hub [2] = target: T2, CaMKIIα W403L hub (Homo sapiens, UniProt Q9UQM7, W403L); experiment: Thermal shift assay; format: binding; details: DSF, mean ± SEM, n = 3
# T2 sequence (Q9UQM7 345-475 W403L): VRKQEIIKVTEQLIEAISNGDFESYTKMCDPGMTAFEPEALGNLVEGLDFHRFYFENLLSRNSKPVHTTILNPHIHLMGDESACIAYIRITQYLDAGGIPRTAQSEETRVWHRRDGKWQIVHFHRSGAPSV
# CaMKIIα WT hub [3] = target: T1, CaMKIIα WT hub; experiment: Small-angle X-ray scattering, CaMKIIα WT hub; details: CaMKIIα WT hub 1.2–3.9 mg/mL; PIPA 200 μM, HOCPCA 1000 μM, 5-HDC 100 μM
# CaMKIIα holoenzyme = CaMKIIα holoenzyme (Homo sapiens, UniProt Q9UQM7); experiment: ADP-Glo kinase assay, syntide-2 phosphorylation; format: biochemical; details: sub-maximal (30 nM) CaM; concentrations up to 5–10 mM
# CaMKIIα WT hub [4] = target: T1, CaMKIIα WT hub; experiment: Mass photometry, CaMKIIα WT hub; details: CaMKIIα WT hub 100–500 nM, incubated with 200 μM PIPA
# CaMKIIα 6x hub [5] = target: T3, CaMKIIα 6x hub (Homo sapiens, UniProt Q9UQM7, E355Q/F467M/I414M/I464H/T354N/T412N); experiment: Small-angle X-ray scattering, CaMKIIα 6x hub; details: CaMKIIα 6x hub 6.7 mg/mL, PIPA 200 μM
# T3 sequence (Q9UQM7 345-475 T354N/E355Q/T412N/I414M/I464H/F467M): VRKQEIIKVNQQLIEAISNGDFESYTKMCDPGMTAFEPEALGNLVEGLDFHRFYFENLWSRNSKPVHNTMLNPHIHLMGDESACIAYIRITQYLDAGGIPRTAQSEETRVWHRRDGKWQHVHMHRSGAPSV
# In short: (§1)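 SAXS. Purified hub constructs were buffer-exchanged by spin desalting into 20 mM MES, 150 mM NaCl, 1 mM DTT, pH 6.0, with or without 200 μM test compound, and measured as dilution series of 1–7 mg/mL protein at 20–22°C. Frames were radially averaged, buffer-subtracted and merged, scaled by concentration. Curves were fitted with dodecamer, tetradecamer, mixed or stacked-dodecamer models.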
# CaMKIIα WT hub [6] = target: T1, CaMKIIα WT hub; experiment: Surface plasmon resonance, immobilized CaMKIIα WT hub; format: binding
# In short: (§2)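 SPR at 25°C. Purified hub (WT or W403L) was amine-coupled to the sensor in 20 mM NaAc, pH 5. Test compound was injected as twofold dilutions in MES running buffer (20 mM MES, 150 mM NaCl, 1 mM DTT, pH 6), with blank and reference-surface subtraction. Equilibrium responses versus concentration were fitted to a 1:1 Langmuir isotherm for KD. Independent experiments: WT n = 3, W403L n = 2.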
# CaMKIIα 6x hub [7] = target: T3, CaMKIIα 6x hub; experiment: Intrinsic tryptophan fluorescence assay; format: binding; details: pIC50, quenching of intrinsic tryptophan fluorescence, purified CaMKIIα 6x hub
# In short: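 Purified human CaMKIIα 6x hub (residues 345–475 with six stabilising mutations). Intrinsic Trp fluorescence was read at 25°C across a test compound series (e.g. 0.43–12.1 μM). Signals were background-corrected for compound in buffer, then normalised between hub alone and the high-concentration plateau. IC50 came from a variable-slope log(inhibitor)-response fit of pooled data, n = 3.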
# CaMKIIα W403L hub [8] = target: T2, CaMKIIα W403L hub; experiment: Small-angle X-ray scattering, CaMKIIα W403L hub; details: CaMKIIα W403L hub 6.8 mg/mL, PIPA 200 μM
# In short: as §1
# CaMKIIα W403L hub [9] = target: T2, CaMKIIα W403L hub; experiment: Mass photometry, CaMKIIα W403L hub; details: CaMKIIα W403L hub 100–500 nM, incubated with 200 μM PIPA
# In short: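 Mass photometry. The instrument was calibrated with apoferritin, BSA and […]. Purified W403L hub (1.5 mg/mL) was incubated 90 min with 200 μM test compound, then desalted into MES buffer (20 mM MES, 150 mM NaCl, 1 mM DTT, pH 6.0) plus compound. It was diluted to 500, 200 and 100 nM and recorded for 60 s, with a buffer blank before each run. Single-molecule mass histograms were built.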
# CaMKIIα W403L hub [10] = target: T2, CaMKIIα W403L hub; experiment: Surface plasmon resonance, immobilized CaMKIIα W403L hub; format: binding
# In short: as §2
# GHB binding site = details: low-affinity; ref Wellendorph et al., 2009; cited from earlier work
# [11] = target: human CaMKIIα W403L hub domain (human) (UniProt Q9UQM7); experiment: mass photometry
# SAXS = target: the molecule itself; experiment: SAXS
# Sequence of CaMKIIα holoenzyme (Q9UQM7 whole entry): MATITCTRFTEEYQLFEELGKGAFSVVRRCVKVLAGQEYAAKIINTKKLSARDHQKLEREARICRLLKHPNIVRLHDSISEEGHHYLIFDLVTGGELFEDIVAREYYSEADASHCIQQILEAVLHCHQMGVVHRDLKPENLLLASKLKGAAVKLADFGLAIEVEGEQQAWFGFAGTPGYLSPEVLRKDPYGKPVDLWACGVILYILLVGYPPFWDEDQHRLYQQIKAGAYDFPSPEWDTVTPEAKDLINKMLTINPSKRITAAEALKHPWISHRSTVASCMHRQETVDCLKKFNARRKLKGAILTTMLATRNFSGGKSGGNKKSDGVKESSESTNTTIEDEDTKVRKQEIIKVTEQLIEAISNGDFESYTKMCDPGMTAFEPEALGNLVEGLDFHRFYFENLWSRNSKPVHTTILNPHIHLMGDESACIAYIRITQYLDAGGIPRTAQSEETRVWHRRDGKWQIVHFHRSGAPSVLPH
molecule,measurement,setting,value
"O=C(O)C1=CC(O)CC1 (stereo not shown) [HOCPCA, 3‐hydroxycyclopent‐1‐enecarboxylic acid, reference compound]",maximum ∆Tm,CaMKIIα WT hub [1],11.5 ± 0.6 °C
same,maximum ∆Tm,CaMKIIα W403L hub [2],15.2 ± 1.0 °C
same,self-association / oligomeric state of hub (SAXS),CaMKIIα WT hub [3],not observed
same,effect on syntide-2 substrate phosphorylation,CaMKIIα holoenzyme,neither of the compounds affected substrate phosphorylation
"O=C(O)Cc1cn2nc(-c3ccc(Cl)cc3)ccc2n1 [PIPA, 2‐(6‐(4‐chlorophenyl)imidazo[1,2‐b]pyridazine‐2‐yl)acetic acid]",molecular weight species (mass photometry),CaMKIIα WT hub [4],displayed a shoulder on the main peak around 220 kDa as well as a much larger species at 372 kDa
same,self-association of hub (SAXS),CaMKIIα 6x hub [5],no self‐association was detected
same,maximum ∆Tm,CaMKIIα WT hub [1],13.04 ± 0.09 °C
same,maximum ∆Tm less compared to 5-HDC,CaMKIIα WT hub [1]; difference PIPA vs 5-HDC,10.7 °C
same,maximum ∆Tm,CaMKIIα W403L hub [2],24.5 ± 0.4 °C
same,Kd,CaMKIIα WT hub [6],2.9 ± 0.6 µM
same,self-association / oligomeric state of hub (SAXS),CaMKIIα WT hub [3],induced self‐association
same,IC50,CaMKIIα 6x hub [7],5.01 µM
same,self-association of hub (SAXS),CaMKIIα W403L hub [8],no self‐association was detected
same,change in MW (mass photometry),CaMKIIα W403L hub [9],did not display any change in MW
same,Kd,CaMKIIα W403L hub [10],2.8 ± 0.13 µM
CC(=O)O [acetate],effect on syntide-2 substrate phosphorylation,CaMKIIα holoenzyme,neither of the compounds affected substrate phosphorylation
same,Ki,GHB binding site,> 100 µM
human CaMKIIα W403L hub domain (from UniProt Q9UQM7 345-475) (domain or fragment),stoichiometry N,[11],12
B1,stoichiometry N,SAXS,12
